Experimental data: PMC6399515 (Insect Biochemistry and Molecular Biology, 2016)

Columns and labels:
[1] = biological target: T1, CYP6P3 (Anopheles gambiae, UniProt Q8T632); experiment: Reciprocal IC50 of CYP6P3 metabolism of PPF and permethrin; type: biochemical
T1 sequence (Q8T632 1-509): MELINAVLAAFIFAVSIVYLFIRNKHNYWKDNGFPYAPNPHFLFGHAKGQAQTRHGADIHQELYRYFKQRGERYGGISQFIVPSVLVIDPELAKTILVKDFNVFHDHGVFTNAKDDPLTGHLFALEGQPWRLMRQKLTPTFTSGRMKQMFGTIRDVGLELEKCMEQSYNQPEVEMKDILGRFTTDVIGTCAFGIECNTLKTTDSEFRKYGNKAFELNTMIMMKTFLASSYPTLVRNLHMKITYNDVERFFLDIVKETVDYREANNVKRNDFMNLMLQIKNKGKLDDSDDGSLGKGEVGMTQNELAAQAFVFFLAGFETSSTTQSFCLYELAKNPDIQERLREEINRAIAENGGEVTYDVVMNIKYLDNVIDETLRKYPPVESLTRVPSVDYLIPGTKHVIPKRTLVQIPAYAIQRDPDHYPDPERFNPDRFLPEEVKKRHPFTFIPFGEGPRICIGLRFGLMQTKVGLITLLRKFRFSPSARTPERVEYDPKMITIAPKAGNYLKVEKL
T1 sequence (Q86QH5 1-679 partner): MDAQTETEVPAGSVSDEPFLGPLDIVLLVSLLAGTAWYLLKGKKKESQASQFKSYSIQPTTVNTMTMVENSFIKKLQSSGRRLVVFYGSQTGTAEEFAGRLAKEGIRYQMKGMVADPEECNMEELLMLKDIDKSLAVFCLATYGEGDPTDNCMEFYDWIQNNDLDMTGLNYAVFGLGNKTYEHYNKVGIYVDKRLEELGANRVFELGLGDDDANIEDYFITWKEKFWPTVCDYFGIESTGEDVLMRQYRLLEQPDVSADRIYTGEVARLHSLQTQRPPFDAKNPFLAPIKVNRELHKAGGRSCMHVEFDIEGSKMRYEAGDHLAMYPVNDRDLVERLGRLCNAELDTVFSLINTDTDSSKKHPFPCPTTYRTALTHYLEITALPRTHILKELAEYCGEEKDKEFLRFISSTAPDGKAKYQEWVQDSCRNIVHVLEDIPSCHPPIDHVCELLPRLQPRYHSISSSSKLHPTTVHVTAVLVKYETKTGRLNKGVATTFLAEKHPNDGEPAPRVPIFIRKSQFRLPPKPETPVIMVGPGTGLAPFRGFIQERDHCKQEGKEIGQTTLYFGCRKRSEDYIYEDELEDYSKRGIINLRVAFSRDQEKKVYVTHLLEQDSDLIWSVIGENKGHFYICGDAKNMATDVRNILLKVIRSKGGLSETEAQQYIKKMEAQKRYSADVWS
T1 sequence (Q86QH4 1-128 partner): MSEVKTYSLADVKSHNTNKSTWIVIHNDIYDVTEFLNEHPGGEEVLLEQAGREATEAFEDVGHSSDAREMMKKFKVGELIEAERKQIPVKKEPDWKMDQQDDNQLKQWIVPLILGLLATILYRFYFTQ
Method in brief: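 CYP6P3 was expressed with AgCPR in E. coli JM109 membranes, with b5 added at 10:1 b5:P450. Reactions ran at 30 °C for 90 min with shaking: 0.1 μM P450, 1.0 μM b5, 0.2 M Tris-HCl pH 7.4, 0.25 mM MgCl2, NADPH-regenerating system. PPF (0–1.6 mM) or permethrin (0–3.2 mM) was titrated against the other at fixed 20 μM. Substrate loss was read by C18 HPLC at 232 nm, triplicate controls.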

[2] = biological target: T2, CYP9J5 (Anopheles gambiae, UniProt Q5TN57); experiment: biochemical
T2 sequence (Q5TN57 1-545): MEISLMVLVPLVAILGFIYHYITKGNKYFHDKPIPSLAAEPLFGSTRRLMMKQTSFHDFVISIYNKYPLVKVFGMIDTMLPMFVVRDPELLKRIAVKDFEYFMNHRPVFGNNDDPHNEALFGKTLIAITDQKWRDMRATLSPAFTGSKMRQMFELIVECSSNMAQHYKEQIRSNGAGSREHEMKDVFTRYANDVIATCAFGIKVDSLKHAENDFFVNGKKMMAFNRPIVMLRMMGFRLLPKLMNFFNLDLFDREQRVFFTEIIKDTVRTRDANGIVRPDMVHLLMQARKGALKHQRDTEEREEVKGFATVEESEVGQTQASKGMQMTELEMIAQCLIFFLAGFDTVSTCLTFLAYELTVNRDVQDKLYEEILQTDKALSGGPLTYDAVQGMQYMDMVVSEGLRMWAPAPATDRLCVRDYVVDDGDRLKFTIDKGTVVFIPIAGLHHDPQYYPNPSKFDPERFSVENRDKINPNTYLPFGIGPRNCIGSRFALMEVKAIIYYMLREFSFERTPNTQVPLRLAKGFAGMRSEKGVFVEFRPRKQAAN
T2 sequence (Q86QH5 1-679 partner): T1 sequence (Q86QH5 1-679 partner)
T2 sequence (Q86QH4 1-128 partner): T1 sequence (Q86QH4 1-128 partner)

[3] = biological target: T2, CYP9J5
[4] = biological target: T3, CYP6P4 (Anopheles gambiae, UniProt Q7QCY8)
T3 sequence (Q7QCY8 1-506): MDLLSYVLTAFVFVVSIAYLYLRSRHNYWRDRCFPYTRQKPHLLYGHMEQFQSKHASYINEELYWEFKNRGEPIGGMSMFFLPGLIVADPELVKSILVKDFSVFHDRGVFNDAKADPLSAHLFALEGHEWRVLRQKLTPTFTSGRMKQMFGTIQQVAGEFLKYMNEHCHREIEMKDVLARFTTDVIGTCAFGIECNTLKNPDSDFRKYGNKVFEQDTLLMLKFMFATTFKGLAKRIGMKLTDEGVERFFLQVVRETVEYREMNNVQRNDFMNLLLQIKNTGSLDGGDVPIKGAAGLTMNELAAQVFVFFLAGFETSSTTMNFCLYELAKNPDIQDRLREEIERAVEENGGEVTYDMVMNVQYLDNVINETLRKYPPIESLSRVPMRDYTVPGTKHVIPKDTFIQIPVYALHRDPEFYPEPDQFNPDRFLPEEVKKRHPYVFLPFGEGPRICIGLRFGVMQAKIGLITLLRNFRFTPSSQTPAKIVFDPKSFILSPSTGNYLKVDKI
T3 sequence (Q86QH5 1-679 partner): T1 sequence (Q86QH5 1-679 partner)
T3 sequence (Q86QH4 1-128 partner): T1 sequence (Q86QH4 1-128 partner)

SMILES | IC50 [1] | IC50 [2] | Inhibition ratio (%): reduction of PPF depletion caused by PBO [3] | Inhibition ratio (%): reduction of PPF depletion caused by PBO [4] | % PPF depletion + PBO ([3]; Anopheles gambiae, pH 7.4) | % PPF depletion + PBO ([4]; Anopheles gambiae, pH 7.4) | % PPF depletion −PBO ([4]; Anopheles gambiae, pH 7.4)
CC1(C)C(C=C(Cl)Cl)C1C(=O)OCc1cccc(Oc2ccccc2)c1 (mixture of isomers) [Permethrin, 3-phenoxybenzyl (1R,S)-cis,trans-3-(2,2-dichlorovinyl)-2,2-dimethylcyclopropanecarboxylate] | 61.2 µM | 6.47 µM | – | – | – | – | –
CCCCOCCOCCOCc1cc2c(cc1CCC)OCO2 [PBO, piperonyl butoxide] | – | – | 99.6% | 94.6% | – | – | –
CC(COc1ccc(Oc2ccccc2)cc1)Oc1ccccn1 (stereo not drawn) [PPF, pyriproxyfen] | 92.7 µM | 19 µM | – | – | 0.08 ± 0.15% | 4.44 ± 1.99% | 81.63 ± 0.63%
